Results reported in ChEMBL document CHEMBL4422700, “Trichothecenes from a Soil-Derived Trichoderma brevicompactum” (J Nat Prod, 2019).
In brackets after ≈: the same amount, converted by molar mass. Activity calls are given as the source filed them. The calls are words filed in the database; no cut-off is given here.

How the values were obtained:
Vero = assay: Cytotoxicity against African green monkey Vero cells assessed as reduction in cell viability by resazurin microplate assay; assay type: cell-based, Chlorocebus sabaeus
Outline: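 Vero (African green monkey kidney fibroblast) cells, run in triplicate. Ellipticine served as positive control.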

KB = assay: Cytotoxicity against human KB cells assessed as reduction in cell viability by resazurin microplate assay; assay type: functional, cell-based
Outline: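 KB cells tested by resazurin microplate assay. Ellipticine served as positive control.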

Nannizzia gypsea = assay: Antifungal activity against Microsporum gypseum by colorimetric broth microdilution method; assay type: functional
Plasmodium falciparum = assay: Antimalarial activity against multidrug-resistant Plasmodium falciparum K1 infected in erythrocytes assessed as reduction in [3H]-hypoxanthine incorporation incubated for 24 hrs before [3H]-hypoxanthine addition and measured after 24 hrs by microplate scintillation counting based microculture radioisotope technique; assay type: functional, organism-based
Outline: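 Ring-stage K1 culture in RPMI-1640 at 1.5% erythrocyte suspension and 1% parasitaemia, exposed to test solution at 37 °C under CO2 for 24 h. 3H-hypoxanthine (0.5 μCi per well) was then added and incubation continued 24 h. Incorporation was read by scintillation counting; % growth = CPM treated/CPM untreated × 100. Dihydroartemisinin served as standard.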

Cryptococcus neoformans = assay: Antifungal activity against flucytosine-resistant, Cryptococcus neoformans ATCC 90113 by colorimetric broth microdilution method; assay type: functional
Candida albicans = assay: Antifungal activity against Candida albicans NCPF3153 by colorimetric broth microdilution method; assay type: functional
[1] = Plasmodium falciparum, K1, read-out: IC50

SMILES | IC50 (Vero; vero) | IC50 (KB; kb) | MIC (Nannizzia gypsea) | IC50 (Plasmodium falciparum; read-out: IC50) | MIC (Cryptococcus neoformans) | MIC (Candida albicans) | also measured
CC(=O)O[C@@H]1C[C@H]2O[C@@H]3C=C(CO)CC[C@]3(C)[C@]1(C)[C@]21CO1 | 7.8 µM | 20.6 µM | inactive | 8.8 µM |  |  | 
CC1=C[C@]23O[C@@H]4C[C@@H](O)[C@](C)([C@@]2(C)CC1)[C@]4(CO)O3 |  |  | inactive |  | 16 µg/mL (≈ 60.1 µM) | 16 µg/mL (≈ 60.1 µM) | IC50 (Vero; Chlorocebus sabaeus, Vero): 15.3 µM; IC50 (KB; Homo sapiens, KB): 44.7 µM; IC50 (Plasmodium falciparum; [1]): 7.4 µM
C[C@@H]1[C@H](O)[C@@H](C)/C=C/C=C/C=C/C=C/C=C/C=C/C=C/[C@H](O[C@@H]2O[C@H](C)[C@@H](O)[C@H](N)[C@@H]2O)C[C@@H]2O[C@](O)(C[C@@H](O)C[C@@H](O)[C@H](O)CC[C@@H](O)C[C@@H](O)CC(=O)O[C@H]1C)C[C@H](O)[C@H]2C(=O)O [AMPHOTERICIN B] |  |  |  |  | 0.25 µg/mL (≈ 0.271 µM) | 0.5 µg/mL (≈ 0.541 µM) | 
CC1=C[C@H]2O[C@@H]3C[C@@H](O)[C@](C)([C@@]2(C)CC1)[C@]31CO1 [TRICHODERMOL] | 6.9 µM | 16.1 µM | inactive | 7.1 µM |  |  | 
Cc1c2ccncc2c(C)c2c1[nH]c1ccccc12 [ELLIPTECINE] |  |  |  |  |  |  | IC50 (Vero; Chlorocebus sabaeus, Vero): 4.1 µM
Clc1ccc(COC(Cn2ccnc2)c2ccc(Cl)cc2Cl)c(Cl)c1 (configuration not stated) [MICONAZOLE] |  |  | 1 µg/mL (≈ 2.4 µM) |  |  |  | 
CC(=O)O[C@@H]1C[C@H]2O[C@@H]3C=C(C=O)CC[C@]3(C)[C@]1(C)[C@]21CO1 | 9.9 µM | 3.7 µM | inactive | 9.6 µM |  |  | 
CC(=O)O[C@@H]1C[C@H]2O[C@@H]3C[C@H](CO)CC[C@]3(C)[C@]1(C)[C@]21CO1 | 45.9 µM | 116 µM | inactive |  | inactive | inactive | IC50 (Plasmodium falciparum): Not Active
CC(=O)O[C@@H]1C[C@H]2O[C@@H]3C=C(C)CC[C@]3(C)[C@]1(C)[C@]21CO1 | 0.4 µM | 2.4 µM |  | 0.1 µM |  |  | 
C[C@H]1C(O)O[C@@H]2O[C@@]3(C)CC[C@H]4[C@H](C)CCC1C24OO3 (some centres not stated) |  |  |  |  |  |  | IC50 (Plasmodium falciparum; [1]): 0.0022 µM
